For experiment [1], the species on record is Homo sapiens. In words: Inhibition of human neutrophil leukotriene B4 induced neutrophil chemotaxis at 10e-5 M compound concentration; NA = not active. Type of experiment: functional. In short, it runs like this:
(§1)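 Human neutrophils isolated from citrated peripheral blood by 5% dextran sedimentation, Histopaque centrifugation and hypotonic erythrocyte lysis. 3×10^6 cells/mL in HEPES-buffered HBSS in upper well of modified Boyden chamber; lower well, across polycarbonate membrane, held HBSS or 3×10^-8 M LTB4 ± compound. 90 min, 37 °C; lower-well cells lysed, nuclei counted (Coulter); % inhibition after subtracting mean HBSS random migration.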

The species named for experiment [2] is Homo sapiens. In words: Inhibition of human neutrophil leukotriene B4 induced neutrophil degranulation at 10e-5 M compound concentration; NA = not active. Type of experiment: functional. In short, it runs like this:
(§2)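 Human neutrophils (3×10^6 in 1 mL HBSS) preincubated with cytochalasin B (5 µg) 5 min at 37 °C, then compound 7 min, then stimulated 2-20 min with LTB4 5×10^-8 M. Degranulation read as myeloperoxidase released into medium; pellets sonicated in phosphate buffer with 0.4% Triton X-100, supernatants brought to 0.4% Triton, both assayed.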

The test system of experiment [3] is Cavia porcellus. In words: Topical effective dose when coapplied with phorbol ester (PMA) was assessed by ear weight as a reflection of edema. Type of experiment: functional.
Experiment [4] is filed under the species Bos taurus. In words: Inhibition of bovine heart phosphodiesterase at 50 uM (no inhibition).
Experiment [5] relates to Homo sapiens. In words: Blood plasma levels of compound after 40 mg/kg oral dose of compound at 1 hr. The format is functional, organism-based. More on the design: dose 40 mg/kg. The procedure, abridged: (§3)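 Single 40 mg/kg oral dose; blood plasma drug level sampled at 1 h and 12 h after dosing.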
The subject of experiment [6] is Homo sapiens. In words: Blood plasma levels of compound after 40 mg/kg oral dose of compound at 12 hr. The format is functional, organism-based. Also noted: dose 40 mg/kg. The procedure, abridged:
as §3

The target of experiment [7] is T1, Cysteinyl leukotriene receptor 1 (Cavia porcellus) (UniProt Q2NNR5).
T1 sequence (whole entry): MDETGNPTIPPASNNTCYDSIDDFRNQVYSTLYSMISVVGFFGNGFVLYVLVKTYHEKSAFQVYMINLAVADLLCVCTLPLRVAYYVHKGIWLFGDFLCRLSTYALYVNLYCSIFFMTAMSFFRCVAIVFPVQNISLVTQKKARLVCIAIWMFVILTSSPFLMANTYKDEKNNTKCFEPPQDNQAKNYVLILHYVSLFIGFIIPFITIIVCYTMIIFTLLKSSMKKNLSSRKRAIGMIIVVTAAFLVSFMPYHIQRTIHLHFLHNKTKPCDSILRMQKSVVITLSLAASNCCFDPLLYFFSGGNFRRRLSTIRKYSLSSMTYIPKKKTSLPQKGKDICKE
In words: Inhibition of binding to the leukotriene D4 receptor at 1*10e-5 M concentration. The procedure, abridged: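 Competition binding at LTD4 receptor: protein adjusted to about 0.1 nM receptor with 1 nM [3H]LTD4, 30 min at 24 °C; bound and free ligand separated by filtration. Compound tested at 1×10^-5 M.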

The species named for experiment [8] is Homo sapiens. In words: Inhibition of human neutrophil leukotriene B4 induced neutrophil chemotaxis. The format is functional. The procedure, abridged:
as §1

For experiment [9], the species on record is Homo sapiens. In words: Inhibition of human neutrophil leukotriene B4 induced neutrophil degranulation. The format is functional. The procedure, abridged: as §2

Structures are written as SMILES. The source made the active and inactive calls. The calls are words filed in the database; no cut-off is given here.

The record followed here is ChEMBL document CHEMBL1124474, “7-[3-(4-acetyl-3-methoxy-2-propylphenoxy)propoxy]-3,4-dihydro-8- propyl-2H-1-benzopyran-2-carboxylic acid: an orally active selective leukotriene B4 receptor antagonist” (J Med Chem, 1989).

For `CCCc1c(OCCCOc2ccc3c(c2CCC)OC(C(=O)O)CC3)ccc(C(C)=O)c1O` (centres undefined), the result in experiment [1] and in experiment [2] was inactive.
Consider `CCCc1c(OCCCOc2ccc(C(C)=O)c(OC)c2CCC)ccc2c1OC(C(=O)O)CC2` (centres undefined) [SC-41390], for which, in experiment [3], the ED50 turned out to be 4.1 uM ear-1. Also, in experiment [4], the inhibition result was “inactive”. Besides, the figures for the Plasma level in experiment [5] and in [6] were 7 µg/mL and 12 µg/mL, respectively. This compound gave an inhibition in [7] of 4%. Moreover, the IC50 is 2 µM in [8] and 1 µM in experiment [9].
